Test results reported in ChEMBL document CHEMBL3425464, “HM30181 Derivatives as Novel Potent and Selective Inhibitors of the Breast Cancer Resistance Protein (BCRP/ABCG2)” (J Med Chem, 2015).

Columns and labels:
BCRP (ABCG2) [1] = target: T1, BCRP (ABCG2) (Homo sapiens, UniProt Q9UNQ0); assay: Inhibition of GFP-tagged human BCRP expressed in MDCK2 cells pre-incubated for 30 mins followed by Hoechst 33342 addition and further incubated for 120 mins by Hoechst 33342 accumulation assay relative to XR9577; assay type: cell-based, MDCK-II; conditions: MDCK2 cells expressing GFP-tagged human BCRP, probe Hoechst 33342, read-out: Imax
T1 sequence (Q9UNQ0 whole entry): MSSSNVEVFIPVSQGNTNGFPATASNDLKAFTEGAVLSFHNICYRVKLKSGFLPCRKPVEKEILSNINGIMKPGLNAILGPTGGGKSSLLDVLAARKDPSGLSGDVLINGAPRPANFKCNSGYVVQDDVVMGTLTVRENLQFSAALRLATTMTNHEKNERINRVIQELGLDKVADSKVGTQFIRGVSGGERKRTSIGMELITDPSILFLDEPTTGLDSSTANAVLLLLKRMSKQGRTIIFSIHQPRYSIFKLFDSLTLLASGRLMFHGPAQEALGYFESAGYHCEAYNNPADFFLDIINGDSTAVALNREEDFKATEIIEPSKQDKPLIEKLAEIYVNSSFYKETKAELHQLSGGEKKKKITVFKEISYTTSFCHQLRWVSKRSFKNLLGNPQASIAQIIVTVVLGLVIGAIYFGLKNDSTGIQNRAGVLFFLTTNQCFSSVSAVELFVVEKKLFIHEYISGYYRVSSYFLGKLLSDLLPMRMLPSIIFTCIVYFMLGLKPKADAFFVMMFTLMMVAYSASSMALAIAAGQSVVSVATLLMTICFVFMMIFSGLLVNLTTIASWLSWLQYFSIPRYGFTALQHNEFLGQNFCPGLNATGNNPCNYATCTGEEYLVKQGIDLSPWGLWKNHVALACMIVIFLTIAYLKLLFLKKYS

[2] = target: T2, Broad substrate specificity ATP-binding cassette transporter ABCG2 (Homo sapiens, UniProt Q9UNQ0); assay: Inhibition of GFP-tagged human BCRP expressed in MDCK2 cells pre-incubated for 30 mins followed by Hoechst 33342 addition and further incubated for 120 mins by Hoechst 33342 accumulation assay; assay type: cell-based, MDCK-II
T2 sequence (Q9UNQ0 whole entry): T1 sequence (Q9UNQ0 whole entry)
Procedure, shortened: (§1)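 MDCK II cells stably carrying human BCRP cDNA C-terminally fused to GFP are washed in KHB, pH 7.4. About 30,000 cells/well are preincubated 30 min at 37 °C with compound up to 10 μM (DMSO ≤0.1%, methanol ≤5% for poorly soluble compounds). Hoechst 33342 is added from a 10 μM solution, and fluorescence (ex 355/em 460) is read every 60 s for 120 min. The steady-state mean (100–109 min) is fitted to a four-parameter logistic curve.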

ABCB1 (P-gp) = ABCB1 (P-gp) (Homo sapiens, UniProt P08183); assay: Inhibition of ABCB1 in human A2780adr cells at 10 uM pre-incubated for 30 mins followed by calcein AM addition and further incubated for 60 mins by calcein AM assay; assay type: cell-based, A2780 ADR; conditions: probe calcein AM
Chain of ABCB1 (P-gp) (P08183 whole entry): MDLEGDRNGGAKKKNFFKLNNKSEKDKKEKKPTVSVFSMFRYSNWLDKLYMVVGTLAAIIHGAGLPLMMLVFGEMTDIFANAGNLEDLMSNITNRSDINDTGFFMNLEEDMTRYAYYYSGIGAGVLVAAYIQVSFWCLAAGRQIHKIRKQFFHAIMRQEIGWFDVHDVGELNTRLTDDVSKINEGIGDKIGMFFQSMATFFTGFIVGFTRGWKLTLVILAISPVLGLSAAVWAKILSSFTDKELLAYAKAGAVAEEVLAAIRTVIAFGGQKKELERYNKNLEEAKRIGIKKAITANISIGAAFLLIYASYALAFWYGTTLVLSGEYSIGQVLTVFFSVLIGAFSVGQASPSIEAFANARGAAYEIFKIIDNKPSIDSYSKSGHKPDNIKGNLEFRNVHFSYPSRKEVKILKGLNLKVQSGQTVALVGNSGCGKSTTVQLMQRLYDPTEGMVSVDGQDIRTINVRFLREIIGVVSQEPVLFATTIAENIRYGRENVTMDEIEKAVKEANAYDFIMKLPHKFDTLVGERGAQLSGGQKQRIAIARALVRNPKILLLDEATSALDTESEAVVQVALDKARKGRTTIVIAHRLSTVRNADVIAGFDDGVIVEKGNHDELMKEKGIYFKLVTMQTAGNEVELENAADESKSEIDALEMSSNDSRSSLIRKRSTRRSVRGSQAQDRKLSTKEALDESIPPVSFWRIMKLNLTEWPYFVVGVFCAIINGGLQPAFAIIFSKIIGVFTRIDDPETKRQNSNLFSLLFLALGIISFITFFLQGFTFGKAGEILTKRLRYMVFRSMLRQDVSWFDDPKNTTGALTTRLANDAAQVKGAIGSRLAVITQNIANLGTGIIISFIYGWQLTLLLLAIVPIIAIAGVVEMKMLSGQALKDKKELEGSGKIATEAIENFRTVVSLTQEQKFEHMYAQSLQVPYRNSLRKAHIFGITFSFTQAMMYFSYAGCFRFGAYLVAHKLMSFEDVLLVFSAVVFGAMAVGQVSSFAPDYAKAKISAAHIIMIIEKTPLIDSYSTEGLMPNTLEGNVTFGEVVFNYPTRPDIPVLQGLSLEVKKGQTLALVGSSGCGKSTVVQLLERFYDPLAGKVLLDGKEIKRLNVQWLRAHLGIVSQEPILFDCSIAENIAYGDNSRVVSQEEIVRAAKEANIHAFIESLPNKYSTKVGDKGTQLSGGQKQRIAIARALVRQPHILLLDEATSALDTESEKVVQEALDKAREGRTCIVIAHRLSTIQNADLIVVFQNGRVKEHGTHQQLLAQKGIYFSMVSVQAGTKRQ

[3] = Solubility in water; assay type: physicochemical; conditions: buffer
[4] = target: Multidrug resistance-associated protein 1 (Homo sapiens, UniProt P33527); assay: Inhibition of MRP1 in human H69AR cells at 10 uM pre-incubated for 30 mins followed by calcein AM addition and further incubated for 60 mins by calcein AM assay; conditions: 1 h
Chain of Multidrug resistance-associated protein 1 (P33527 whole entry): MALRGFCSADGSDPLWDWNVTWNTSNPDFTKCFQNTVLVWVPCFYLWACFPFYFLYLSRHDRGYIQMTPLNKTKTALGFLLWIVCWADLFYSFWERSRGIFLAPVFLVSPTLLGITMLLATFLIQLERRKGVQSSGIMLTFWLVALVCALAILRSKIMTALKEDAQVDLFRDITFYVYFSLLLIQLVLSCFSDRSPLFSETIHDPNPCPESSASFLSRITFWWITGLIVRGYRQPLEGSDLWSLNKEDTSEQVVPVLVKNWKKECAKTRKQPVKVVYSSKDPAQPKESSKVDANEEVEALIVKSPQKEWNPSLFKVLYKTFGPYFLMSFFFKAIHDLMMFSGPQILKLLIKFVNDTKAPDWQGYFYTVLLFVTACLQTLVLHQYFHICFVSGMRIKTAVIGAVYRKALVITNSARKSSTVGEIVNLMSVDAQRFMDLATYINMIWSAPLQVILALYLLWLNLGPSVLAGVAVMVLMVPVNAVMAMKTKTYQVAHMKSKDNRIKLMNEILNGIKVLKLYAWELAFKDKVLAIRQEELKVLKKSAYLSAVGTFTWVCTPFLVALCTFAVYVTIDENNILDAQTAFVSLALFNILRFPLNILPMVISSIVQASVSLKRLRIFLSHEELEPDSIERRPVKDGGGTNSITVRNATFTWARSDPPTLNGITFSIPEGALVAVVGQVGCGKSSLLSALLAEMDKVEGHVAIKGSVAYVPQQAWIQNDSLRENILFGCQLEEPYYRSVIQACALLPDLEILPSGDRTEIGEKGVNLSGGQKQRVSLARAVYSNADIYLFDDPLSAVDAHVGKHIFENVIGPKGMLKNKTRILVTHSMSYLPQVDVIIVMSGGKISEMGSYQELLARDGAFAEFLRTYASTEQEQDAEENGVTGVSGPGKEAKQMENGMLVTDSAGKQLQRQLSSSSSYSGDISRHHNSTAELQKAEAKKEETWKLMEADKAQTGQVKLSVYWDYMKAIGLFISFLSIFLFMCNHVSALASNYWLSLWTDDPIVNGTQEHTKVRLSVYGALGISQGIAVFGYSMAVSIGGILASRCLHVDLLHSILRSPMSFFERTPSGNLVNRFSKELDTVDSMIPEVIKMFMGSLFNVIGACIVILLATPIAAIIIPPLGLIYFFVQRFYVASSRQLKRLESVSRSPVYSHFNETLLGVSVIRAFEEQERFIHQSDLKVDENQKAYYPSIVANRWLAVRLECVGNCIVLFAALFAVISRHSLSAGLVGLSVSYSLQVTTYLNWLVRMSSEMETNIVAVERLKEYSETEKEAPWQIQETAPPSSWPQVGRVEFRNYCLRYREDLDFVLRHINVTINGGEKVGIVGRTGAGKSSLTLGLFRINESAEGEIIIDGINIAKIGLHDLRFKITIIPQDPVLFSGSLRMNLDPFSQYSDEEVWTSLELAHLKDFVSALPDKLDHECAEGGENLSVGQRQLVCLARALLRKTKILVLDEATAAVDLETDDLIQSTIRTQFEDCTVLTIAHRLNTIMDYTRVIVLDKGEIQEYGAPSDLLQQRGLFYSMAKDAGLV

[5] = Solubility in DMSO; assay type: physicochemical
[6] = target: T2, Broad substrate specificity ATP-binding cassette transporter ABCG2; assay: Inhibition of GFP-tagged human BCRP expressed in MDCK2 cells up to 10 uM pre-incubated for 30 mins followed by Hoechst 33342 addition and further incubated for 120 mins by Hoechst 33342 accumulation assay; assay type: cell-based; conditions: mdck-ii, 2 h; procedure, shortened: as §1
[7] = target: ATP-dependent translocase ABCB1 (Homo sapiens, UniProt P08183); assay: Inhibition of ABCB1 in human A2780adr cells pre-incubated for 30 mins followed by calcein AM addition and further incubated for 60 mins by calcein AM assay; assay type: cell-based, A2780 ADR
Chain of ATP-dependent translocase ABCB1 (P08183 whole entry): as the sequence (P08183 whole entry) above

[8] = Intrinsic cytotoxicity against BCRP expressing MDCK2 cells assessed as reduction in cell viability after 72 hrs by MTT assay; assay type: ADME, cell-based, Canis lupus familiaris, MDCK-II; conditions: dog
Procedure, shortened: (§2)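 Cells are seeded at 3000/well and allowed to attach for 6 h at 37 °C, 5% CO2. They are then exposed to compound in medium, up to 100 μM final (DMSO ≤1.0%), for 72 h. Controls are medium alone (negative) and 10% DMSO (positive). MTT is added for 1 h, formazan is dissolved in DMSO, and absorbance is read at 570 nm minus 690 nm. Viability is expressed as % of the negative control, and GI50 comes from a variable-slope sigmoidal fit. n = 3, each in quadruplicate.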

[9] = Intrinsic cytotoxicity against wild type MDCK2 cells assessed as reduction in cell viability after 72 hrs by MTT assay; assay type: cell-based, Canis lupus familiaris, MDCK-II; conditions: dog; procedure, shortened: as §2
[10] = target: T2, Broad substrate specificity ATP-binding cassette transporter ABCG2; assay: Inhibition of human BCRP expressed in MDCK2 cells assessed as reversal of multidrug resistance by measuring increase in SN-38-induced cytotoxicity at 5 uM after 72 hrs by MTT assay; assay type: cell-based; conditions: mdck-ii
Procedure, shortened: (§3)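 MDCK II BCRP cells are seeded at 3000/well and allowed to attach for 6 h at 37 °C, 5% CO2. They are then exposed to SN-38 (up to 100 μM) alone or together with 3 μM or 5 μM modulator for 72 h. MDCK II wild-type cells given SN-38 serve as the comparison. MTT is added for 1 h, formazan is dissolved in DMSO, and absorbance is read at 570 nm with 690 nm background.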

[11] = target: T2, Broad substrate specificity ATP-binding cassette transporter ABCG2; assay: Inhibition of human BCRP expressed in MDCK2 cells assessed as reversal of multidrug resistance by measuring increase in SN-38-induced cytotoxicity at 3 uM after 72 hrs by MTT assay; assay type: cell-based; conditions: mdck-ii; procedure, shortened: as §3
BCRP (ABCG2) [12] = target: T1, BCRP (ABCG2); assay: Potency index, ratio of IC50 for Ko143 to IC50 for compound against GFP-tagged human BCRP expressed in MDCK2 cells by Hoechst 33342 accumulation assay; assay type: cell-based; conditions: MDCK2 cells expressing GFP-tagged human BCRP, probe Hoechst 33342, read-out: Ratio IC50
[13] = Ratio of GI50 for wild type MDCK2 cells by MTT assay to IC50 for GFP-tagged human BCRP expressed in MDCK2 cells by Hoechst 33342 accumulation assay; parameters: species or system MDCK-II
Procedure, shortened: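 Ratio of two values. […] Read at 570/690 nm as % of medium control; n = 3, each in quadruplicate. IC50 came from Hoechst 33342 accumulation in MDCK II BCRP-GFP cells: 2 h at 37 °C, steady-state fluorescence, four-parameter fit.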

Emax at 2 h (BCRP (ABCG2) [1]) [%] | IC50 [2] [nM] | inhibition at 1 h, 10 µM (ABCB1 (P-gp)) [%] | solubility [3] | inhibition (INH) [4] | solubility [5] [mM] | inhibition (INH) [6] | IC50 [7] [nM] | Structure (SMILES) | GI50 at 72 h [8] [nM] | GI50 at 72 h [9] [nM] | inhibition (INH) [10] | inhibition (INH) [11] | selectivity ratio (BCRP (ABCG2) [12]) | Ratio [13]
 |  | < 25 | Insoluble | Not Active | > 10 | Not Active |  | O=C(Nc1ccccc1-c1nnn(-c2ccc(C(F)(F)F)cc2)n1)c1ccc([N+](=O)[O-])cc1 |  |  |  |  |  | 
102 | 261 | < 25 | Insoluble | Not Active | > 10 |  |  | COc1ccccc1-n1nnc(-c2ccccc2NC(=O)c2ccc([N+](=O)[O-])cc2)n1 |  |  |  |  |  | 
 |  | < 25 | Insoluble | Not Active | > 10 | Not Active |  | CCCc1ccc(-n2nnc(-c3ccccc3NC(=O)c3ccc(C(F)(F)F)cc3)n2)cc1 |  |  |  |  |  | 
65 | 137 | < 25 | Insoluble | Not Active | > 10 |  |  | Cc1ccc(-n2nnc(-c3ccccc3NC(=O)c3ccc(C(F)(F)F)cc3)n2)cc1 |  |  |  |  |  | 
 |  | < 25 | Insoluble | Not Active | > 10 | Not Active |  | CCOc1ccc(-n2nnc(-c3ccccc3NC(=O)c3ccc(C(F)(F)F)cc3)n2)cc1 |  |  |  |  |  | 
100 | 451 | ≥ 25 | Insoluble | Not Active | > 10 |  | 11000 | COc1ccccc1-n1nnc(-c2ccccc2NC(=O)c2ccc(C(F)(F)F)cc2)n1 |  |  |  |  |  | 
100 | 11200 | < 25 | Insoluble | Not Active | > 10 |  |  | COc1cccc(-n2nnc(-c3ccccc3NC(=O)c3ccc(C(F)(F)F)cc3)n2)c1 |  |  |  |  |  | 
93 | 106 | < 25 | Insoluble | Not Active | > 10 |  |  | COc1ccc(-n2nnc(-c3ccccc3NC(=O)c3ccc(C(F)(F)F)cc3)n2)cc1 |  |  |  |  |  | 
85 | 269 | < 25 | Insoluble | Not Active | > 10 |  |  | COc1ccc(C(=O)Nc2ccccc2-c2nnn(-c3ccc(C(F)(F)F)cc3)n2)cc1OC |  |  |  |  |  | 
102 | 73 | < 25 | Insoluble | Not Active | > 10 |  |  | COc1ccc(C(=O)Nc2ccccc2-c2nnn(-c3ccc(C(F)(F)F)cc3)n2)cc1 | 40200 | 34400 | Active | Active | 2 | 500
88 | 180 | ≥ 25 | Insoluble | Not Active | > 10 |  | 7730 | COc1ccc(C(=O)Nc2ccccc2-c2nnn(-c3ccccc3OC)n2)cc1 |  |  |  |  |  | 

The remaining lines, values behind:

Structure (SMILES) | Emax at 2 h (BCRP (ABCG2) [1]) [%] | IC50 [2] [nM] | inhibition at 1 h, 10 µM (ABCB1 (P-gp)) [%] | solubility [3] | inhibition (INH) [4] | solubility [5] [mM] | inhibition (INH) [6] | IC50 [7] [nM] | GI50 at 72 h [8] [nM] | GI50 at 72 h [9] [nM] | inhibition (INH) [10] | inhibition (INH) [11] | selectivity ratio (BCRP (ABCG2) [12]) | Ratio [13]
CCCc1ccc(-n2nnc(-c3ccccc3NC(=O)c3ccc([N+](=O)[O-])cc3)n2)cc1 | 63 | 184 | < 25 | Insoluble | Not Active | > 10 |  |  |  |  |  |  |  | 
Cc1ccc(-n2nnc(-c3ccccc3NC(=O)c3ccc([N+](=O)[O-])cc3)n2)cc1 | 71 | 100 | < 25 | Insoluble | Not Active | > 10 |  |  |  |  |  |  |  | 
CCOc1ccc(-n2nnc(-c3ccccc3NC(=O)c3ccc([N+](=O)[O-])cc3)n2)cc1 |  |  | < 25 | Insoluble | Not Active | > 10 | Not Active |  |  |  |  |  |  | 
COc1cccc(-n2nnc(-c3ccccc3NC(=O)c3ccc([N+](=O)[O-])cc3)n2)c1 | 58 | 78.9 | < 25 | Insoluble | Not Active | > 10 |  |  |  |  |  |  |  | 
COc1ccc(-n2nnc(-c3ccccc3NC(=O)c3ccc([N+](=O)[O-])cc3)n2)cc1 | 61 | 118 | < 25 | Insoluble | Not Active | > 10 |  |  |  |  |  |  |  | 
O=C(Nc1ccccc1-c1nnn(-c2ccc(C(F)(F)F)cc2)n1)c1ccc(C(F)(F)F)cc1 |  |  | < 25 | Insoluble | Not Active | > 10 | Not Active |  |  |  |  |  |  | 
CCOc1ccc(-n2nnc(-c3ccccc3NC(=O)c3ccc(OC)c(OC)c3)n2)cc1 | 106 | 201 | ≥ 25 | Insoluble | Not Active | > 10 |  | 32800 |  |  |  |  |  | 
COc1ccc(-n2nnc(-c3ccccc3NC(=O)c3ccc(OC)c(OC)c3)n2)cc1 | 107 | 117 | ≥ 25 | Insoluble | Not Active | > 10 |  | 37200 |  |  |  |  |  | 
CCCc1ccc(-n2nnc(-c3ccccc3NC(=O)c3ccc(OC)cc3)n2)cc1 | 88 | 64.2 | < 25 | Insoluble | Not Active | > 10 |  |  | 61800 | 63200 |  |  | 2 | 1000
CCCc1ccc(C(=O)Nc2ccccc2-c2nnn(-c3ccc(OC)cc3)n2)cc1 | 91 | 79.4 | < 25 | Insoluble | Not Active | > 10 |  |  | 60900 | 77600 |  |  | 2 | 1000
O=C(Nc1ccccc1C(=O)Nc1ccc(CCN2CCc3ccccc3C2)cc1)c1cnc2ccccc2c1 |  | 721 |  |  |  |  |  |  |  |  |  |  |  | 
